Laboratory results as given in ChEMBL document CHEMBL1145117, “Structures and cytotoxic properties of trichoverroids and their macrolide analogues produced by saltwater culture of Myrothecium verrucaria” (J Med Chem, 2003).

What was measured:
RXF 393 = test: In vitro antitumor activity against renal RXF 393 tumor cell lines; assay type: functional, cell-based, Homo sapiens; conditions: rxf 393
NCI-H522 = test: In vitro antitumor activity against NSCL NCI-H522 tumor cell lines; assay type: functional, cell-based, Homo sapiens; conditions: nci-h522
NCI-H226 = test: In vitro antitumor activity against NSCL NCI-H226 tumor cell lines; assay type: functional, cell-based, Homo sapiens; conditions: nci-h226
M14 = test: In vitro antitumor activity against melanoma M14 tumor cell lines; assay type: functional, cell-based, Homo sapiens; conditions: m14
HL-60 = test: In vitro antitumor activity against leukemia HL-60(TB) tumor cell lines; assay type: functional, cell-based, Homo sapiens; conditions: hl-60
MCF7 = test: In vitro antitumor activity against breast MCF-7 tumor cell lines; assay type: functional, cell-based, Homo sapiens; conditions: mcf7
SK-MEL-2 = test: In vitro antitumor activity against melanoma SK-MEL-2 tumor cell lines; assay type: functional, cell-based, Homo sapiens; conditions: sk-mel-2
A549 = test: In vitro antitumor activity against NSCL A549/ATCC tumor cell lines; assay type: functional, cell-based, Homo sapiens; conditions: a549
A498 = test: In vitro antitumor activity against renal A498 tumor cell lines; assay type: functional, cell-based, Homo sapiens; conditions: a498
MOLT-4 = test: In vitro antitumor activity against leukemia MOLT-4 tumor cell lines; assay type: functional, cell-based, Homo sapiens; conditions: molt-4
CCRF-CEM = test: In vitro antitumor activity against leukemia CCRF-CEM tumor cell lines; assay type: functional, cell-based, Homo sapiens; conditions: ccrf-cem
UACC-62 = test: In vitro antitumor activity against melanoma UACC-62 tumor cell lines; assay type: functional, cell-based, Homo sapiens; conditions: uacc-62
HCT-15 = test: In vitro antitumor activity against colon HCT-15 tumor cell lines; assay type: functional, cell-based, Homo sapiens; conditions: hct-15
MDA-MB-435 = test: In vitro antitumor activity against breast MDA-MB-435 tumor cell lines; assay type: functional, cell-based, Homo sapiens; conditions: mda-mb-435
HCT-116 = test: In vitro antitumor activity against colon HCT116 tumor cell lines; assay type: functional, cell-based, Homo sapiens; conditions: hct-116
Homo sapiens = species on record: Homo sapiens; test: Concentration giving 500 zone units against H116 colon tumor cell lines; assay type: functional
In short: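 Disk diffusion soft agar colony formation assay on human H116 colon tumor cells. Each sample was applied to a disk as 15 µL, and activity was read as zone units. The value is the sample concentration that gave 500 zone units.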

MDA-N = test: In vitro antitumor activity against breast MDA-N tumor cell lines; assay type: functional, cell-based, Homo sapiens; conditions: mda-n
COLO 205 = test: In vitro antitumor activity against colon COLO 205 tumor cell lines; assay type: functional, cell-based, Homo sapiens; conditions: colo 205
786-0 = test: In vitro antitumor activity against renal 786-0 tumor cell lines; assay type: functional, cell-based, Homo sapiens

`CC1=C[C@H]2O[C@@H]3[C@H](O)[C@H]4OC(=O)/C=C\C=C\[C@H]([C@H](C)O)OCC/C(C)=C/C(=O)OC[C@@]2(CC1)[C@]4(C)[C@]31CO1` [RORIDIN L] was tested, and the IC50 (RXF 393) was over 10000 nM, the IC50 (NCI-H522) was 21 nM and the IC50 (NCI-H226) was 91 nM. The IC50 (M14) was 24 nM, the IC50 (HL-60) was over 10000 nM and the IC50 (MCF7) was over 10000 nM. For the same molecule, the IC50 (SK-MEL-2) was 24 nM, the IC50 (A549) was over 10000 nM and the IC50 (A498) was 19 nM. The IC50 (MOLT-4) was over 10000 nM, the IC50 (CCRF-CEM) was over 10000 nM and the IC50 (UACC-62) was 18 nM. It also gave an IC50 (HCT-15) of over 10000 nM, an IC50 (MDA-MB-435) of 20 nM and an IC50 (HCT-116) of over 10000 nM. For the same molecule, the Concentration (Homo sapiens) was 1.3 µg/mL, the IC50 (MDA-N) was 21 nM and the IC50 (COLO 205) was 13 nM.

For `CC1=C[C@H]2O[C@@H]3[C@H](O)[C@H]4OC(=O)/C=C\C=C\[C@@H]5O[C@H](C/C(C)=C/C(=O)OC[C@@]2(CC1)[C@]4(C)[C@]31CO1)O[C@H]5C` [RORIDIN M], the IC50 (RXF 393) was 2180 nM, the IC50 (NCI-H522) was 26 nM and the IC50 (NCI-H226) was 157 nM. The IC50 (786-0) was over 10000 nM, the IC50 (M14) was 75 nM and the IC50 (HL-60) was over 10000 nM. For the same molecule, the IC50 (MCF7) was over 10000 nM, the IC50 (SK-MEL-2) was 260 nM and the IC50 (A549) was over 10000 nM. The IC50 (A498) was 583 nM, the IC50 (MOLT-4) was over 10000 nM and the IC50 (CCRF-CEM) was over 10000 nM. It also gave an IC50 (UACC-62) of 409 nM, an IC50 (HCT-15) of 483 nM and an IC50 (MDA-MB-435) of 137 nM. For the same molecule, the IC50 (HCT-116) was 75 nM, the Concentration (Homo sapiens) was 41 µg/mL and the IC50 (MDA-N) was 83 nM.

Molecule `CC1=C[C@H]2OC3C[C@@H](OC(=O)/C=C\C=C\[C@H](O)[C@H](C)O)[C@](C)([C@@]2(COC(=O)/C=C(\C)CCO)CC1)[C@]31CO1` [TRICHOVERRIN A] has an IC50 (RXF 393) of over 10000 nM, an IC50 (NCI-H522) of 936 nM and an IC50 (NCI-H226) of 8410 nM. The IC50 (786-0) was over 10000 nM, the IC50 (M14) was 7870 nM and the IC50 (HL-60) was over 10000 nM. For the same molecule, the IC50 (MCF7) was over 10000 nM, the IC50 (SK-MEL-2) was 7540 nM and the IC50 (A549) was 5440 nM. It also gave an IC50 (A498) of 6960 nM, an IC50 (MOLT-4) of over 10000 nM and an IC50 (CCRF-CEM) of over 10000 nM. It also gave an IC50 (UACC-62) of over 10000 nM, an IC50 (HCT-15) of over 10000 nM and an IC50 (MDA-MB-435) of 2700 nM. For the same molecule, the IC50 (HCT-116) was over 10000 nM, the Concentration (Homo sapiens) was 163 µg/mL and the IC50 (MDA-N) was 7780 nM. The IC50 (COLO 205) was 1310 nM.

Work on `CC1=C[C@H]2OC3C[C@@H](OC(=O)/C=C\C=C\[C@H](O)[C@@H](C)O)[C@](C)([C@@]2(COC(=O)/C=C(\C)CCO)CC1)[C@]31CO1` [TRICHOVERRIN B] yielded an IC50 (RXF 393) of over 10000 nM, an IC50 (NCI-H522) of 904 nM and an IC50 (NCI-H226) of 6930 nM. It also gave an IC50 (786-0) of over 10000 nM, an IC50 (M14) of 7100 nM and an IC50 (HL-60) of over 10000 nM. For the same molecule, the IC50 (MCF7) was over 10000 nM, the IC50 (SK-MEL-2) was 8910 nM and the IC50 (A549) was 6210 nM. For the same molecule, the IC50 (A498) was 8160 nM, the IC50 (MOLT-4) was over 10000 nM and the IC50 (CCRF-CEM) was over 10000 nM. The IC50 (UACC-62) was over 10000 nM, the IC50 (HCT-15) was over 10000 nM and the IC50 (MDA-MB-435) was 5490 nM. The IC50 (HCT-116) was over 10000 nM, the Concentration (Homo sapiens) was 175 µg/mL and the IC50 (MDA-N) was over 10000 nM. It also gave an IC50 (COLO 205) of 4020 nM.

`CC1=C[C@H]2O[C@@H]3C[C@H]4OC(=O)/C=C\C=C\C(=O)OCC[C@@H](C)[C@H](O)C(=O)OC[C@@]2(CC1)[C@]4(C)[C@]31CO1` [VERRUCARIN A] was tested, and the IC50 (RXF 393) was over 10000 nM, the IC50 (NCI-H522) was under 1 nM and the IC50 (NCI-H226) was 4 nM. It also gave an IC50 (M14) of under 1 nM, an IC50 (HL-60) of over 10000 nM and an IC50 (MCF7) of 1200 nM. It also gave an IC50 (SK-MEL-2) of 8 nM, an IC50 (A549) of over 10000 nM and an IC50 (A498) of 3 nM. For the same molecule, the IC50 (MOLT-4) was over 10000 nM, the IC50 (CCRF-CEM) was over 10000 nM and the IC50 (UACC-62) was 5 nM. For the same molecule, the IC50 (HCT-15) was 8100 nM, the IC50 (MDA-MB-435) was 4 nM and the IC50 (HCT-116) was over 10000 nM. The Concentration (Homo sapiens) was 0.78 µg/mL, the IC50 (MDA-N) was 82 nM and the IC50 (COLO 205) was under 1 nM.

Work on `CC1=C[C@H]2O[C@@H]3[C@H](O)[C@H]4OC(=O)/C=C\C=C\C(=O)OCC/C(C)=C/C(=O)OC[C@@]2(CC1)[C@]4(C)[C@]31CO1` [VERRUCARRIN M] yielded an IC50 (RXF 393) of 84 nM, an IC50 (NCI-H522) of under 1 nM and an IC50 (NCI-H226) of 33 nM. It also gave an IC50 (786-0) of over 10000 nM, an IC50 (M14) of 8 nM and an IC50 (HL-60) of over 10000 nM. For the same molecule, the IC50 (MCF7) was over 10000 nM, the IC50 (SK-MEL-2) was 37 nM and the IC50 (A498) was 53 nM. For the same molecule, the IC50 (MOLT-4) was over 10000 nM, the IC50 (CCRF-CEM) was over 10000 nM and the IC50 (UACC-62) was 57 nM. For the same molecule, the IC50 (HCT-15) was 73 nM, the IC50 (MDA-MB-435) was 14 nM and the Concentration (Homo sapiens) was 30 µg/mL. For the same molecule, the IC50 (MDA-N) was 14 nM and the IC50 (COLO 205) was 7 nM.
